Where “and” joins values, the source holds several entries; their conditions need not be identical. Identical values can stand only once. Calls of active or inactive are those of the source.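 The calls were made as follows: active = compounds specific to the target that block phage lysis by more than 30% when retested across doses; inactive = the rest, not confirmed on retesting.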
Key:
[1] = system: E. coli EV36 T7 phage lysis inhibition, OD600; assay: capsule biogenesis inhibitors via T7 lysis, dose response, EV36 K1 hybrid, OD600, round 7 (AID 624056)
How it was run: (§1)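 Test system: Escherichia coli strain EV36, a K1 capsule/K-12 hybrid | Amount: 1:100 dilution of overnight culture | Buffer or medium: LB broth | Reagent: T7 bacteriophage | Dosing: Two-fold dilution series, 1% DMSO | Schedule: 1.5 h compound at 37 °C, 3 h after phage | Signal: OD600 absorbance | Measure: Phage-driven lysis of unencapsulated bacteria from OD600 change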

[2] = as above; settings: E. coli EV36 T7 phage lysis inhibition, OD600; at 5 µM (top of the series)
How it was run: as §1

SMILES	IC50 [1] [nM]	phage lysis inhibition [2]
O=C(O)c1sc(-c2ccc(OCCC(F)(F)F)cc2)cc1NC(=O)c1c(F)cccc1F	50	–
CC(C)(C)c1ccc(-c2cc(NC(=O)c3ccc(Br)s3)c(C(=O)O)s2)cc1	–	-11.6% (inactive)
O=C(NCc1ccncc1)c1ccc2ncsc2c1	–	123% (inactive)
O=C(NC1CCNCC1)c1ccc2ncsc2c1	–	121% (inactive)
O=C(Nc1cc(-c2ccc(OC(F)(F)F)cc2)sc1C(=O)O)c1cc2ccccc2o1	–	2.17% (inactive)
O=C(Nc1cc(-c2ccc(OCCC(F)(F)F)cc2)sc1C(=O)O)c1ccc(Br)o1	320	–
O=C(O)c1sc(-c2ccc(OCC(F)(F)F)cc2)cc1NC(=O)c1c(F)cccc1F	350	–
O=C(Nc1cc(-c2ccc(OCCCC(F)(F)F)cc2)sc1C(=O)O)c1ccc(Br)o1	480	–
O=C(NCCc1ccncc1)c1ccc2ncsc2c1	–	124% (inactive)
O=C(O)c1sc(-c2ccc(OCCC(F)(F)F)cc2)cc1NC(=O)c1c(F)cc(F)cc1F	440	–
O=C(Nc1cc(-c2ccc(OC(F)(F)F)cc2)sc1C(=O)O)c1ccc(Br)o1	1170	–
O=C(Nc1cc(-c2ccc(OC(F)(F)F)cc2)sc1C(=O)O)c1cccc(F)c1	–	75.5% (inactive)
O=C(Nc1cc(-c2ccc(OCCCC(F)(F)F)cc2)sc1C(=O)O)c1cc(Br)c(Br)o1	–	-21.6% (inactive) and -21.4% (inactive)

Second part, led by results:

IC50 [1] [nM]	SMILES	phage lysis inhibition [2]
340	CCCc1ccc(-c2cc(NC(=O)c3ccc(Br)o3)c(C(=O)O)s2)cc1	–
1880	O=C(O)c1sc(-c2ccc(OCC(F)(F)F)cc2)cc1NC(=O)c1c(F)cc(F)cc1F	–
660	O=C(Nc1ccncc1)c1ccc2ncsc2c1	126% (inactive)
1520	CCCc1ccc(-c2cc(NC(=O)c3c(F)cc(F)cc3F)c(C(=O)O)s2)cc1	–
1360	O=C(O)c1sc(-c2ccc(OC(F)(F)F)cc2)cc1NC(=O)c1c(F)cccc1F	–
410	CCOc1ccc(-c2cc(NC(=O)c3c(F)cccc3F)c(C(=O)O)s2)cc1	–
290	CCCCOc1ccc(-c2cc(NC(=O)c3c(F)cccc3F)c(C(=O)O)s2)cc1	–
310	[N-]=[N+]=NCCOc1ccc(-c2cc(NC(=O)c3c(F)cccc3F)c(C(=O)O)s2)cc1	–
960	CCCCOc1ccc(-c2cc(NC(=O)c3cc(Br)c(Br)o3)c(C(=O)O)s2)cc1	–
1830	CCOc1ccc(-c2cc(NC(=O)c3c(F)cc(F)cc3F)c(C(=O)O)s2)cc1	–
320	CCCCOc1ccc(-c2cc(NC(=O)c3ccc(Br)o3)c(C(=O)O)s2)cc1	–
< 650	O=C(O)c1sc(-c2ccc(OCCCC(F)(F)F)cc2)cc1NC(=O)c1c(F)cc(F)cc1F	–
330	O=C(Nc1cc(-c2ccc(OCC(F)(F)F)cc2)sc1C(=O)O)c1ccc(Br)o1	–
530	CCCOc1ccc(-c2cc(NC(=O)c3c(F)cc(F)cc3F)c(C(=O)O)s2)cc1	–
2650	CCOc1ccc(-c2cc(NC(=O)c3c(F)cccc3C(F)(F)F)c(C(=O)O)s2)cc1	–
560	CCCc1ccc(-c2cc(NC(=O)c3c(F)cccc3F)c(C(=O)O)s2)cc1	–
330	CCCCOc1ccc(-c2cc(NC(=O)c3c(F)cc(F)cc3F)c(C(=O)O)s2)cc1	–
90	O=C(O)c1sc(-c2ccc(OCCCC(F)(F)F)cc2)cc1NC(=O)c1c(F)cccc1F	–
2350	CCCc1ccc(-c2cc(NC(=O)c3cc(Br)c(Br)o3)c(C(=O)O)s2)cc1	–

Source: PubChem BioAssay AID624056 (Southern Research Specialized Biocontainment Screening …, 2012)
